Series [1] is described as follows: folding enthalpy; higher = less favourable; fluorescence melt of hairpins on a sequencing array, two-state fit. As to conditions: sodium 0.088 M. A digest of the protocol: (§1)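 Folding enthalpy and melting temperature were estimated with bootstrapped two-state fits and combined across four replicates by inverse-variance weighting, with fitted temperatures raised by 9.35 °C to match UV melts. The data were Cy3 fluorescence of library hairpins, with annealed Cy3 and quencher oligos, on a sequenced MiSeq flow cell in 50 mM Na-HEPES pH 8.0, 25 mM NaCl, imaged in 2.5 °C steps up to 60 °C and normalised to pre-quench Cy3 and control constructs.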

Series [2] can be described thus: melting temperature; fluorescence melt of hairpins on a sequencing array, two-state fit, raised by 9.35 °C to match UV melts. As to conditions: sodium 0.088 M. A digest of the protocol: as §1

For GTGTAGTCGAAAGACCAC (((..(((....)))))), the folding enthalpy in series [1] is -81.8 kJ/mol. In series [2], the Tm was 42.1 °C.
The like results for GGATACGAAAGTACCTCC ((((((....)))..))) were, in that order, -83.7 kJ/mol and 40.1 °C.
As to GGGGGGGGAAACCCCTCC ((.((((....)))).)), the folding enthalpy in series [1] is -73.2 kJ/mol. Further, in series [2], the Tm worked out at 60.9 °C.
On to GGAATGGGAAACCGTTCC ((((.((....)).)))), for which, in series [1], the folding enthalpy was -164 kJ/mol. Also, the Tm in series [2] was found to be 50.8 °C.
In the same order, the values of GATCAAACCTTTGATC ((((((....)))))) are -126 kJ/mol and 46 °C.
In the same order, the values of GTCTCAGGAAACTGAGGC (.(((((....))))).) are -156 kJ/mol and 51.1 °C.
GCCATTCGAAAGAAAGGC (((.(((....))).))): the folding enthalpy in series [1] was -155 kJ/mol. Moreover, in series [2], the Tm was determined as 49.3 °C.
The like results for GCCCAGGGAAACCTAGGC (((.(((....))).))) were, in that order, -90.1 kJ/mol and 43.2 °C.
Regarding GTCTACCGAAAGGTGAC (((.(((....)))))), in series [1], the folding enthalpy was -99.7 kJ/mol. For the same sequence, in series [2], the Tm was found to be 50.3 °C.
Take GCGGTTTCGAAAGAACGC (((..(((....)))))): the folding enthalpy in series [1] is -111 kJ/mol. The Tm in series [2] stood at 44.8 °C.
On to GGTAGTGGAAACATTGCC ((.(.((....)).).)), for which the folding enthalpy in series [1] was -71.6 kJ/mol. In addition, the Tm in series [2] turned out to be 28.5 °C.
Take GTATTCGAAAGAACTAC ((((((....))).))): in series [1], the folding enthalpy was -38.3 kJ/mol. Further, the Tm in series [2] was 22.4 °C.
The like results for GGCTCCGAAAGGATTGCC ((((((....)))..))) were, in that order, -82 kJ/mol and 48.7 °C.
Consider GTGTTAACGAAAGTTCAC (((..(((....)))))), for which the folding enthalpy in series [1] is -52.4 kJ/mol. The Tm in series [2] stood at 34.9 °C.
As to GGTGCACGAAAGTGACC (((.(((....)))))), the folding enthalpy in series [1] was -73 kJ/mol. Also, the Tm in series [2] came to 49 °C.
In the same order, the values of GCCCCGCGAAAGCGTCGC ((..(((....)))..)) are -34.1 kJ/mol and 28.8 °C.
GCGCCATCGAAAGATCGC (((..(((....)))))): in series [1], the folding enthalpy was -102 kJ/mol. In addition, in series [2], the Tm is 42.5 °C.
The like results for GGAATCGGAAACGATTTC (.(((((....))))).) were, in that order, -139 kJ/mol and 47.9 °C.
In the same order, the values of GTACACGCGAAAGCGTAC (((..(((....)))))) are -33.7 kJ/mol and 35.5 °C.
The like results for GCCGAAACGAAAGTTGGC (((..(((....)))))) were, in that order, -93.3 kJ/mol and 48 °C.
As for GTCTGTGCGAAAGCAGAC (((..(((....)))))), the folding enthalpy in series [1] is -81.5 kJ/mol. In series [2], the Tm was 46.4 °C.
For the sequence GGCCTCGAAAGAGACGCC ((((((....)))..))), in series [1], the folding enthalpy is -102 kJ/mol. In addition, the Tm in series [2] came out at 47.7 °C.
Take GAGGTAACGAAAGTTCTC (((..(((....)))))): in series [1], the folding enthalpy was -46.4 kJ/mol. In series [2], the Tm worked out at 29 °C.
The like results for CGTTGTCGGAAACGAACG (((..(((....)))))) were, in that order, -48.7 kJ/mol and 35.1 °C.
For GCAGAGCGAAAGCTGGGC ((..(((....)))..)), the folding enthalpy in series [1] is -82 kJ/mol. Further, the Tm in series [2] was 50.7 °C.
Take GCGTAAACACGC ((((....)))): in series [1], the folding enthalpy is -81.6 kJ/mol. Moreover, the Tm in series [2] is 50.4 °C.
The like results for GCATGGCGAAAGCGATGC ((((.((....)).)))) were, in that order, -92.1 kJ/mol and 64.2 °C.
Consider GAAAAACGAAAGTTGTTC (((.(((....))).))), for which the folding enthalpy in series [1] is -82 kJ/mol. Further, the Tm in series [2] amounted to 33.6 °C.
The like results for GTGTGGGGAAACCCATAC ((.((((....)))).)) were, in that order, -129 kJ/mol and 49.2 °C.
In the same order, the values of GGCACTGGAAACGGTGCC (((((.(....).))))) are -212 kJ/mol and 60.5 °C.
In the same order, the values of GATCTTGAGAAGATC ((((((...)))))) are -83.4 kJ/mol and 39.6 °C.
For the sequence GCATACGAAAGTAACTGC ((((((....)))..))), the folding enthalpy in series [1] is -57 kJ/mol. In series [2], the Tm came to 31.1 °C.
Regarding GGCGCCGAAAGGCAGGCC ((((((....)))..))), the folding enthalpy in series [1] was -105 kJ/mol. Besides, in series [2], the Tm turned out to be 64.9 °C.
For the sequence GATCTATCCCTAGATC ((((((....)))))), the folding enthalpy in series [1] is -136 kJ/mol. For the same sequence, the Tm in series [2] amounted to 41.4 °C.
The like results for GATCTCGCGTGAGATC ((((((....)))))) were, in that order, -145 kJ/mol and 53.8 °C.
The like results for GGGGTCGGAAACGGTCCC (((..((....))..))) were, in that order, -156 kJ/mol and 49.4 °C.
The like results for GCACGAGGAAACTTGTGC ((((.((....)).)))) were, in that order, -182 kJ/mol and 54.5 °C.

Source of the values: the array DNA melting data of Ke et al. (doi:10.1101/2024.01.08.574731).
